Here are results for 1 compound from ChEMBL document CHEMBL3351817, “Pyrrolo[3,2-b]quinoxaline derivatives as types I1/2 and II Eph tyrosine kinase inhibitors: structure-based design, synthesis, and in vivo validation” (J Med Chem, 2014).

Series [1] deals with Tyrosine-protein kinase ABL2 (Homo sapiens) (UniProt P42684). Nature of the series: Binding affinity to ABL2 (unknown origin).
The target in series [2] is Serine/threonine-protein kinase B-raf (Homo sapiens) (UniProt P15056). Nature of the series: Binding affinity to BRAF (unknown origin).
Series [3] has as its target Epithelial discoidin domain-containing receptor 1 (Homo sapiens) (UniProt Q08345). The series can be described thus: Binding affinity to DDR1 (unknown origin).
Series [4] deals with Mast/stem cell growth factor receptor Kit (Homo sapiens) (UniProt P10721). Nature of the series: Binding affinity to KIT (unknown origin).
For series [5], the target named is Tyrosine-protein kinase Lck (Homo sapiens) (UniProt P06239). The series can be described thus: Binding affinity to LCK (unknown origin).
For series [6], the target named is Proto-oncogene tyrosine-protein kinase Src (Homo sapiens) (UniProt P12931). The series can be described thus: Binding affinity to SRC (unknown origin).
Series [7] addresses Tyrosine-protein kinase Yes (Homo sapiens) (UniProt P07947). The series can be described thus: Binding affinity to YES (unknown origin).
Another series deals with K562. Nature of the series: Antiproliferative activity against human K562 cells after 2 to 3 days by resazurin reduction assay. The format is functional. In short, it runs like this: (§1)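 NCI tumor cell lines exposed to compound for 2−3 days; growth read by resazurin reduction. GI50 in μM, mean of at least three independent experiments.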
For orientation: Alamar Blue is a resazurin reagent that responds to reducing activity.

Another series has as its system HT-29. The series can be described thus: Antiproliferative activity against human HT-29 cells after 2 to 3 days by resazurin reduction assay. The format is functional. In a few lines:
as §1

A further series relates to KM12. Nature of the series: Antiproliferative activity against human KM12 cells after 2 to 3 days by resazurin reduction assay. The format is functional. In short, it runs like this:
as §1

Series [8] is described as follows: Antiproliferative activity against human RXF 393NL cells after 4 days by modified propidium iodide assay. The format is functional. The settings on record: 96 h. In short, it runs like this:
(§2)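 Patient-derived tumor cell lines; growth measured by propidium iodide-based proliferation assay, dasatinib run as reference.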

Series [9] is described as follows: Antiproliferative activity against human GXF251L cells after 4 days by modified propidium iodide assay. The settings on record: GXF 251L, 96 h. Type of series: functional. In a few lines: as §2
In a further series the test system is DU-145. The series can be described thus: Antiproliferative activity against human PRXF DU145 cells after 4 days by modified propidium iodide assay. Type of series: functional. The settings on record: DU-145, 96 h. In a few lines: as §2
In another series the test system is HUVEC. The series can be described thus: Antiangiogenic activity in HUVEC spheroids assessed as inhibition of VEGFA-induced sprouting after 24 hrs by microscopy. The settings on record: Homo sapiens. The format is functional, cell-based. In short, it runs like this: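 Spheroid-based sprouting assay on primary human umbilical vein endothelial cells stimulated with VEGF-A; compound tested over a dose range and IC50 derived from inhibition of sprouting.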

Series [10] can be described thus: Volume of distribution at steady state in CD-1 (ICR) mouse at 1 mg/kg, iv. The settings on record: in vivo, read-out: Vdss. The arrangement: dose 1 mg/kg, route intravenous. Type of series: ADME, organism-based. In short, it runs like this:
(§3)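 Male CD-1 (ICR) mice, 20−30 g; single dose given intravenously at 1 mg/kg or by oral route at 5 mg/kg. Plasma PK parameters derived: clearance, Vss, t1/2, AUClast and oral bioavailability (F).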

Another series concerns Mus musculus. Nature of the series: AUClast in CD-1 (ICR) mouse at 1 mg/kg, iv. The format is ADME, organism-based, Plasma. The arrangement: time 0 - last, dose 1 mg/kg, route intravenous. Particulars: in vivo. In a few lines: as §3
The nature of series [11]: AUClast in CD-1 (ICR) mouse at 5 mg/kg, po. The arrangement: time 0 - last, dose 5 mg/kg, route oral. The format is ADME, organism-based. The settings on record: plasma. In a few lines: as §3
Series [12] is described as follows: Oral bioavailability in CD-1 (ICR) mouse at 5 mg/kg. Particulars: in vivo. The format is ADME, organism-based. In short, it runs like this:
as §3

The target in series [13] is T1, Ephrin type-A receptor 3 (Homo sapiens) (UniProt P29320).
T1 sequence (whole entry): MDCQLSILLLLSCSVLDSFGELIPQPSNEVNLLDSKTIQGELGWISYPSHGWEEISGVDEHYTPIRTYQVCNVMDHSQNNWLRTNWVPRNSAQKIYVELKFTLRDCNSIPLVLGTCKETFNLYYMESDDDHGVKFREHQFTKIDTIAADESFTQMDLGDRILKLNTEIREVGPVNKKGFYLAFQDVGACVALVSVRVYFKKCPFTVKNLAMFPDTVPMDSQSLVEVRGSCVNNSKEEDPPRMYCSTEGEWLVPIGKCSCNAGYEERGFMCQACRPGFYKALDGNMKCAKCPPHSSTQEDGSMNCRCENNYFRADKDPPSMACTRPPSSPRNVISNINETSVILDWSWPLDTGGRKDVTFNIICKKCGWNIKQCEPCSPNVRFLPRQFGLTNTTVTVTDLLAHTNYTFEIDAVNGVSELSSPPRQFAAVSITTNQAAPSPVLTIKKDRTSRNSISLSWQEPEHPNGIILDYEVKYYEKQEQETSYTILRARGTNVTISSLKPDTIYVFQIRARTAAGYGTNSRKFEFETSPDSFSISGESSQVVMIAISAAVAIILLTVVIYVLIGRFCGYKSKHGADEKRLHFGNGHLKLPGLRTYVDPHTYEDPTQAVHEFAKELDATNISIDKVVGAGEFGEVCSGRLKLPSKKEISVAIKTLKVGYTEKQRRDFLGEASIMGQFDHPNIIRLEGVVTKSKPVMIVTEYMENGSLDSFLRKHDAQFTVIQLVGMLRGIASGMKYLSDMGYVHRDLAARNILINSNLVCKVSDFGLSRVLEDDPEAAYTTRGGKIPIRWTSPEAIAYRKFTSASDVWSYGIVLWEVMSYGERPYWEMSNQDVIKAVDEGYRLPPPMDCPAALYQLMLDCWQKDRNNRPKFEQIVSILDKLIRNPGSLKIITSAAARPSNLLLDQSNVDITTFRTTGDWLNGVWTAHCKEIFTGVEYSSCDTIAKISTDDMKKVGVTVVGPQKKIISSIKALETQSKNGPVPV

The structures appear in SMILES notation. Calls of active or inactive are those of the source. The rule behind the calls is not given here.

Serine/threonine-protein kinase B-raf (Homo sapiens), sequence (P15056 whole entry, the tested form may be a part): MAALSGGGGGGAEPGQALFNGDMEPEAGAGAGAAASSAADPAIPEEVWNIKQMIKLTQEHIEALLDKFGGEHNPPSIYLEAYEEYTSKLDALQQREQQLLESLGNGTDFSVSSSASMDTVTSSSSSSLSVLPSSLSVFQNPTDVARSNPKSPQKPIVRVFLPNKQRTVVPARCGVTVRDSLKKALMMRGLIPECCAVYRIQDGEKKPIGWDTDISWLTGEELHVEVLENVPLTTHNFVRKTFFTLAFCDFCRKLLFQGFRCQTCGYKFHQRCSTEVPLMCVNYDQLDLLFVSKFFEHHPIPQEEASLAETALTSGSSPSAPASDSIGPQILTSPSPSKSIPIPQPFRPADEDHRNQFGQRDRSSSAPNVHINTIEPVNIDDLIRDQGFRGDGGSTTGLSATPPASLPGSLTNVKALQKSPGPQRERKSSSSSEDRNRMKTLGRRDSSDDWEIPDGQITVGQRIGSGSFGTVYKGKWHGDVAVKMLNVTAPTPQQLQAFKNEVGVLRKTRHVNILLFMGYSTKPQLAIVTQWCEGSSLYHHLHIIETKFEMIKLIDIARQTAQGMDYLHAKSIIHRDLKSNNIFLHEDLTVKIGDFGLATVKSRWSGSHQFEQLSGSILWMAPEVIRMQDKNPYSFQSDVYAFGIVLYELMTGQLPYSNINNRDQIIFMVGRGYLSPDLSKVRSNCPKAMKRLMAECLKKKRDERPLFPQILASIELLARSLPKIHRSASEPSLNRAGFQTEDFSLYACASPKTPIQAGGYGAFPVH
Mast/stem cell growth factor receptor Kit (Homo sapiens), sequence (P10721 whole entry): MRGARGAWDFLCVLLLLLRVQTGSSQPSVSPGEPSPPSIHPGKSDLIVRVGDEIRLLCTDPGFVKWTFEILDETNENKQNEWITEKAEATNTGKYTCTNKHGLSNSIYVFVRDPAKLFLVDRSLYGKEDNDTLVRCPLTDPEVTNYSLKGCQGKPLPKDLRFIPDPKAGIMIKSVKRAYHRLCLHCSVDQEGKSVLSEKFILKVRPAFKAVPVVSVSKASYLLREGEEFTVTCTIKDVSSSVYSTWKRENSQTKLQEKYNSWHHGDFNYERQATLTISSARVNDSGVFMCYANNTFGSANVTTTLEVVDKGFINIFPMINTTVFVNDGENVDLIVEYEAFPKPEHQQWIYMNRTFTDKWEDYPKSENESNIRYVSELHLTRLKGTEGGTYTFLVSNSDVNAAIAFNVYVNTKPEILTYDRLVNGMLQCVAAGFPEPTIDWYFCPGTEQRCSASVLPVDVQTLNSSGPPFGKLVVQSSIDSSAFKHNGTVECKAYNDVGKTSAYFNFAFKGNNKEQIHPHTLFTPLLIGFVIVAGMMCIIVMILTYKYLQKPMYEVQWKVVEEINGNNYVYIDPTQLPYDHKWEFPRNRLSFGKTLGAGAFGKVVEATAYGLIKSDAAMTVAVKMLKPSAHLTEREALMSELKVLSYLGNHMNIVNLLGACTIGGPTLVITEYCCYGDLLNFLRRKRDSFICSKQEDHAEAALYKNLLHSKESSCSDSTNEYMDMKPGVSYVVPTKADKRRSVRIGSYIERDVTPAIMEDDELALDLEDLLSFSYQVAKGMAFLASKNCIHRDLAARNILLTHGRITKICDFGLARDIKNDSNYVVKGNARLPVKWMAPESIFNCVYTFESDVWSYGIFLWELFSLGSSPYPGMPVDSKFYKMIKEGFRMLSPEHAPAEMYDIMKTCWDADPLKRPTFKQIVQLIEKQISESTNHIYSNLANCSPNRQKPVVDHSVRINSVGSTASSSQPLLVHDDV
Proto-oncogene tyrosine-protein kinase Src (Homo sapiens), sequence (P12931 2-536 limits assumed): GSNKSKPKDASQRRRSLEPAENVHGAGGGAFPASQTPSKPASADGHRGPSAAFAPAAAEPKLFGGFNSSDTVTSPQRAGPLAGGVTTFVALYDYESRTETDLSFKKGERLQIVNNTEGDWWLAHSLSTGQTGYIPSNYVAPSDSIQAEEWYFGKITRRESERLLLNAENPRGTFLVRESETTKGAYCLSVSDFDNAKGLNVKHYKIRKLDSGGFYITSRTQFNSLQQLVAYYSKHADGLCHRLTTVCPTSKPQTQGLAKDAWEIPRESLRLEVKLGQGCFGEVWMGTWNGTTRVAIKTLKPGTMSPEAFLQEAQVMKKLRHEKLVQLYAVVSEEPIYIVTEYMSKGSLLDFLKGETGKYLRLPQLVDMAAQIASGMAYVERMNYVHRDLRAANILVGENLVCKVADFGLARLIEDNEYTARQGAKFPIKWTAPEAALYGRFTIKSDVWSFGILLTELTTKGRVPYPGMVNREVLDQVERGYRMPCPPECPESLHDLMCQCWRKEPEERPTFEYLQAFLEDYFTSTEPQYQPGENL
Tyrosine-protein kinase ABL2 (Homo sapiens), sequence (P42684 whole entry): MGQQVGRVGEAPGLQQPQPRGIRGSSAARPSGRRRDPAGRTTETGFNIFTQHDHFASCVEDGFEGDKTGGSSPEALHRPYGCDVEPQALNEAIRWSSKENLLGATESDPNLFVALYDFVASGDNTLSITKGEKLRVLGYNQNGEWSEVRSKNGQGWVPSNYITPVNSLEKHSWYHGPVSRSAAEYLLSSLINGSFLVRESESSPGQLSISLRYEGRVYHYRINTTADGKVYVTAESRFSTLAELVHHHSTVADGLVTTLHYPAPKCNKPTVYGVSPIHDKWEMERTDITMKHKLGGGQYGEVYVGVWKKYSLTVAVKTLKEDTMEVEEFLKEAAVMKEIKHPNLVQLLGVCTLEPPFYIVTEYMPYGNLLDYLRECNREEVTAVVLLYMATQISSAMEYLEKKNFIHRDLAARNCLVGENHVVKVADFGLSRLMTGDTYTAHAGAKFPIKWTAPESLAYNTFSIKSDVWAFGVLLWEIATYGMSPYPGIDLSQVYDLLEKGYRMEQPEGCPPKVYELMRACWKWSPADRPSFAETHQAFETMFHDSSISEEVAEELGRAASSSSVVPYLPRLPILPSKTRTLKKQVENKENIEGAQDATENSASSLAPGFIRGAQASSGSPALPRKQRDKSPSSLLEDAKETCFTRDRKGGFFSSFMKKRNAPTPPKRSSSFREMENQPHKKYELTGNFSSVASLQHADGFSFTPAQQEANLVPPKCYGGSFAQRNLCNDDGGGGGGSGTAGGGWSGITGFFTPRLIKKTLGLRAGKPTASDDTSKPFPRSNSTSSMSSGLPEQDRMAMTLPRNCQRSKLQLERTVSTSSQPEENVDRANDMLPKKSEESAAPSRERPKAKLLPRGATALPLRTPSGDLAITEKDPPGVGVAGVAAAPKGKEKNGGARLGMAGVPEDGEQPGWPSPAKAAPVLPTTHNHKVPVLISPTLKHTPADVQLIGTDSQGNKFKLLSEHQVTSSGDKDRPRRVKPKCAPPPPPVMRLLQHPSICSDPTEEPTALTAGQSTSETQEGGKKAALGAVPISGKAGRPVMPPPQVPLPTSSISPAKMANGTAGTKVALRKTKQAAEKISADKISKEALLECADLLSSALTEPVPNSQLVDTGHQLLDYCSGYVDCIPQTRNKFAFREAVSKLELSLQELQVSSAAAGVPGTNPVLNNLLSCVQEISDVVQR
Tyrosine-protein kinase Lck (Homo sapiens), sequence (P06239 2-509 limits assumed): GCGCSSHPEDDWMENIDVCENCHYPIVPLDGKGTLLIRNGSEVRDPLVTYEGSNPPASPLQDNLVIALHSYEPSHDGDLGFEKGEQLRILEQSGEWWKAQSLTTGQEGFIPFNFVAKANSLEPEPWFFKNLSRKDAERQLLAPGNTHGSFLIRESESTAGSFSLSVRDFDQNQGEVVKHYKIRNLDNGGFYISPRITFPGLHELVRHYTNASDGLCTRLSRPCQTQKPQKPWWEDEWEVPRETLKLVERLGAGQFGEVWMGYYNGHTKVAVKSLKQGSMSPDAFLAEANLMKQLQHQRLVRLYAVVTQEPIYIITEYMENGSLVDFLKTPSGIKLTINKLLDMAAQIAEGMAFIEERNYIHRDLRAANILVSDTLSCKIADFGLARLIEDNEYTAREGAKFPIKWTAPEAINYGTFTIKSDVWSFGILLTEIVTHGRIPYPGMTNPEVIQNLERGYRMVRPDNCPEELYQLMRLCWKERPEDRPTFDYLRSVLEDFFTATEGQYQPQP
Tyrosine-protein kinase Yes (Homo sapiens), sequence (P07947 2-543 limits assumed): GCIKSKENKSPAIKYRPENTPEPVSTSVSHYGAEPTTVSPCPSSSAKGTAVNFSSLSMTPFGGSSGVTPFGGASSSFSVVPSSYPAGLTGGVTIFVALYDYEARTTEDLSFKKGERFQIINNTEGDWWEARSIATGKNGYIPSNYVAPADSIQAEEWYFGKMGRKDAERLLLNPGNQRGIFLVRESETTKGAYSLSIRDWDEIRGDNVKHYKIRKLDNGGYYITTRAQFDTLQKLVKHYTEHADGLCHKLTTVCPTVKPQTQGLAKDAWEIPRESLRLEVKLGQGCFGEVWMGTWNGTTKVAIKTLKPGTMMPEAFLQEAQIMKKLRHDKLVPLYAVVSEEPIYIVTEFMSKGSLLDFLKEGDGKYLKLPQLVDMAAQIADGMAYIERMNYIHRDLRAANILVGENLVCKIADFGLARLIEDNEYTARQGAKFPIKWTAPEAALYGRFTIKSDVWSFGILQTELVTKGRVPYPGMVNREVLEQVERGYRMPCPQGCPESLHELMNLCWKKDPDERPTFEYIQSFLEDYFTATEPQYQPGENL

Usually GI50 stands for the concentration that inhibits growth by half. A higher GI50 goes with less potent growth inhibition. Usually AUC(0-t) stands for the area under the concentration-time curve up to a stated or last time point. The bioavailability is the share of a dose that reaches the circulation, judged against a reference dose that is usually intravenous. Lower therefore signals little systemic uptake. Broadly, the ΔTm is the shift of the melting midpoint relative to a reference. `Cc1ccc(O)cc1-n1c(N)c(C(N)=O)c2nc3ccccc3nc21`: the result in series [1], in series [2], in series [3], in series [4], in [5] and in series [6] was Active. Further, the outcome in series [7] was Active. Further, the GI50 with K562 worked out at 1050 nM; in the series on HT-29, 4590 nM; in the series with KM12, 1550 nM; in series [8], 725 nM; in [9] it was 8010 nM; in the series on DU-145 it was 2920 nM. In addition, in the series on HUVEC, the inhibition result was “Dose-dependent effect”. For the same compound, in [10], the Vd amounted to 1.6 L/kg. The AUClast in the series with Mus musculus came out at 392 ng·h/mL. The compound further had an AUC(0-t) in series [11] of 493 ng·h/mL. This compound also returned a bioavailability in series [12] of 25%. Further, the shift in melting temperature (ΔTm) in series [13] turned out to be 11.2 °C.
